# Laboratory results as given in ChEMBL document CHEMBL1153592, “1,8-Naphthyridine-3-carboxamide derivatives with anticancer and anti-inflammatory activity” (Eur J Med Chem, 2009).
# The source made the active and inactive calls. The rule behind the calls is not given here.
# How the values were obtained:
# [1] = test system: HBL-100; test: Cytotoxicity against human HBL100 cells after 72 hrs by MTT assay; format: functional, cell-based; conditions: HBL-100, 72 h
# [2] = Antiinflammatory activity in C57BL/6 mouse DC assessed as inhibition of LPS-induced IL1-beta production at 1 ug/ml after 24 hrs by ELISA; format: functional
# In short: (§1)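 Dendritic cells grown from femoral bone marrow of 8–12-week-old C57BL/6 mice in RPMI-1640 with 10% FBS and 20 ng/ml rmGM-CSF at 37 °C, 5% CO2. Day-6 immature DCs were stimulated with 10 ng/ml LPS plus compound for 24 h. Supernatant cytokine/chemokine measured by ELISA (pg/ml); % change = (B−A)/A×100, versus LPS-stimulated DCs alone.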
# [3] = test system: PA-1; test: Cytotoxicity against human PA1 cells after 72 hrs by MTT assay; format: functional, cell-based; conditions: PA-1, 72 h
# [4] = Antiinflammatory activity in C57BL/6 mouse DC assessed as inhibition of LPS-induced IL-6 production at 0.1 ug/ml after 24 hrs by ELISA; format: functional; in short: as §1
# [5] = test system: SW-620; test: Cytotoxicity against human SW620 cells after 72 hrs by MTT assay; format: functional, cell-based; conditions: SW-620, 72 h
# [6] = test system: K562; test: Cytotoxicity against human K562 cells after 72 hrs by MTT assay; format: functional, cell-based; conditions: K562, 72 h
# [7] = Antiinflammatory activity in C57BL/6 mouse DC assessed as inhibition of LPS-induced IL1-beta production at 0.1 ug/ml after 24 hrs by ELISA; format: functional; in short: as §1
# [8] = test system: KB; test: Cytotoxicity against human KB cells after 72 hrs by MTT assay; format: functional, cell-based
# [9] = Antiinflammatory activity in C57BL/6 mouse DC assessed as inhibition of LPS-induced IL-6 production at 1 ug/ml after 24 hrs by ELISA; format: functional; in short: as §1
# [10] = test system: DU-145; test: Cytotoxicity against human DU145 cells after 72 hrs by MTT assay; format: functional, cell-based; conditions: DU-145, 72 h
# [11] = test system: A549; test: Cytotoxicity against human A549 cells after 72 hrs by MTT assay; format: functional, cell-based; conditions: A549, 72 h
# [12] = test system: ECV-304; test: Cytotoxicity against human ECV304 cells after 72 hrs by MTT assay; format: functional, cell-based
# [13] = test system: MIA PaCa-2; test: Cytotoxicity against human MIAPaCa2 cells after 72 hrs by MTT assay; format: functional, cell-based; conditions: MIA PaCa-2, 72 h
# [14] = Cytotoxicity against mouse NIH/3T3 cells after 72 hrs by MTT assay; format: cell-based, NIH3T3
# [15] = test system: MIA PaCa-2; test: Cytotoxicity against human MIAPaCa2 cells at 10 uM after 72 hrs by MTT assay; format: functional, cell-based
# In short: (§2)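 Three-day MTT screen with 5000–10,000 cells/well and 72 h compound exposure at the top screening concentration. After 3 h of MTT uptake, lysis with 10% SDS–0.01 N HCl, then A540 read after 1 h. % cytotoxicity = (1 − X/R1)×100, where X is treated minus blank absorbance and R1 is untreated control absorbance.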
# [16] = test system: K562; test: Cytotoxicity against human K562 cells at 10 uM after 72 hrs by MTT assay; format: functional, cell-based; in short: as §2
# [17] = Cytotoxicity against mouse NIH/3T3 cells at 10 uM after 72 hrs by MTT assay; format: cell-based; conditions: nih3t3, 72 h; in short: as §2
# [18] = test system: ECV-304; test: Cytotoxicity against human ECV304 cells at 10 uM after 72 hrs by MTT assay; format: functional, cell-based; in short: as §2
# [19] = test system: A549; test: Cytotoxicity against human A549 cells at 10 uM after 72 hrs by MTT assay; format: functional, cell-based; in short: as §2
# [20] = test system: DU-145; test: Cytotoxicity against human DU145 cells at 10 uM after 72 hrs by MTT assay; format: functional, cell-based; in short: as §2
# [21] = test system: PA-1; test: Cytotoxicity against human PA1 cells at 10 uM after 72 hrs by MTT assay; format: functional, cell-based; in short: as §2
# [22] = test system: KB; test: Cytotoxicity against human KB cells at 10 uM after 72 hrs by MTT assay; format: functional, cell-based; in short: as §2
# [23] = test system: SW-620; test: Cytotoxicity against human SW620 cells at 10 uM after 72 hrs by MTT assay; format: functional, cell-based; in short: as §2
# [24] = test system: HBL-100; test: Cytotoxicity against human HBL100 cells at 10 uM after 72 hrs by MTT assay; format: functional, cell-based; in short: as §2
# [25] = Homo sapiens, ECV-304, 72 h, read-out: IC50
# [26] = Mus musculus, NIH3T3, 72 h, read-out: IC50
SMILES,IC50 [1] [µM],inhibition (INH) [2] [%],IC50 [3] [µM],inhibition (INH) [4] [%],IC50 [5] [µM],IC50 [6] [µM],inhibition (INH) [7] [%],IC50 [8] [µM],inhibition (INH) [9] [%],IC50 [10] [µM],IC50 [11] [µM],"IC50 [12, 25] [µM]",IC50 [13] [µM],"IC50 [14, 26] [µM]",IC50 ([14]; nih3t3),also measured
C#CCn1cc(C(=O)NC(CC(=O)Nc2ccccc2)c2ccccc2)c(=O)c2ccc(Cl)nc21 (stereo not drawn),4,99.4,0.54,69.5,2.9,7.7,28.3,> 10,75.4,> 10,> 10,4,3,4.4,–,–
C#CCn1cc(C(=O)NC(CC(=O)NC2CCCC2)c2ccccc2)c(=O)c2ccc(Cl)nc21 (stereo not drawn),3.2,18.1,1.1,79.8,2.7,6.8,82,> 10,81.7,> 10,9.5,7.8,2.4,4.4,–,–
C#CCn1cc(C(=O)NC(C(=O)NC2CCCCC2)c2ccccc2)c(=O)c2cc(F)c(Cl)nc21 (stereo not drawn),> 10,–,1.8,–,> 10,> 10,–,> 10,–,> 10,> 10,> 10,> 10,7.4,–,–
C#CCn1cc(C(=O)NC(C(=O)Nc2ccccc2)c2ccccc2)c(=O)c2cc(F)c(Cl)nc21 (stereo not drawn),> 10,97,0.5,84.4,1.4,5,44.3,1.1,99.9,0.6,> 10,9.1,> 10,–,Not Active,–
COc1cccc2c1C(=O)c1c(O)c3c(c(O)c1C2=O)C[C@@](O)(C(=O)CO)C[C@@H]3O[C@H]1C[C@H](N)[C@H](O)[C@H](C)O1 [DOXORUBICIN],0.24,–,0.63,–,0.08,–,–,–,–,0.1,–,–,0.15,0.39,–,IC50 ([12]; ecv-304): Not Active
C#CCn1cc(C(=O)NC(C(=O)NC2CCCCC2)c2ccccc2)c(=O)c2ccc(Cl)nc21 (stereo not drawn),–,–,–,–,–,–,–,–,–,–,–,–,–,–,–,Activity [15]: inactive; Activity [16]: inactive; Activity [17]: Not Active; Activity [18]: inactive; Activity [19]: inactive; Activity [20]: inactive; Activity [21]: inactive; Activity [22]: inactive; Activity [23]: inactive; Activity [24]: inactive
C#CCn1cc(C(=O)NC(C(=O)NC2CCCC2)c2ccccc2)c(=O)c2cccnc21 (stereo not drawn),> 10,–,> 10,–,> 10,> 10,–,4.5,–,> 10,> 10,> 10,> 10,–,Not Active,–
C#CCn1cc(C(=O)NC(CC(=O)NC2CCCC2)c2ccccc2)c(=O)c2cc(F)c(Cl)nc21 (stereo not drawn),2,102,0.68,80.1,2.1,7.3,83.4,4.9,100,> 10,6.1,5.1,4.4,2.4,–,–
C#CCn1cc(C(=O)NC(CC(=O)NC2CCCCC2)c2ccccc2)c(=O)c2cc(F)c(Cl)nc21 (stereo not drawn),> 10,–,2.3,–,> 10,6.2,–,> 10,–,8.03,> 10,9.8,4.9,–,Not Active,–
